Screening data deposited in PubChem by The Scripps Research Institute Molecular Screening Center.
pPAFAH FP inh – inhibitors of human plasma PAF acetylhydrolase (pPAFAH); Q13093; recombinant pPAFAH, FP-rhodamine probe fluorescence polarization; inhibition, % at 3.39 µM; 1.5% of 330,000 active; AID 463082;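 active = inhibition above the mean inhibition across the screen plus 3 SD, cut at about 25% in these data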;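 also: inhibitors block binding of the rhodamine activity-based probe so polarization drops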
Target sequence (Q13093 whole entry, looked up): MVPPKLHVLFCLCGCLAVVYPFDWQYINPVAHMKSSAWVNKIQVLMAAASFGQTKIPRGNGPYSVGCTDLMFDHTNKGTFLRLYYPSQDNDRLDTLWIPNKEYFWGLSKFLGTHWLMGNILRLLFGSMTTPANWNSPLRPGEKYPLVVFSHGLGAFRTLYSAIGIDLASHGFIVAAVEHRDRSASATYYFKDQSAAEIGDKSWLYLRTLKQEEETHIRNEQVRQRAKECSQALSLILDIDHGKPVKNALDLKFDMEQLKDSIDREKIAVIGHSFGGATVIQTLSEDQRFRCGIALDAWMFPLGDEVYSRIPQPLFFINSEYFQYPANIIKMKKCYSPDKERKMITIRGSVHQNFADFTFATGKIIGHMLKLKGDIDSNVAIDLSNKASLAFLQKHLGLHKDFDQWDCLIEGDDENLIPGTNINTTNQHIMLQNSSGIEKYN
ASAP1 inh – blocks human ASAP1-stimulated Arf1 GTP hydrolysis | Q9ULH1 | GDP FP detection | inhibition, % at 16.5 µM | 0.19% of 360,000 active; in the data active = inhibition above about 25%
PAFAH1B3 FP inh – inhibitors of human PAFAH1B3; AID 492972; recombinant PAFAH1B3, FP-rhodamine probe, fluorescence polarization; inhibition, % at 3.39 µM; 0.28% of 340,000 active;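 active = inhibition above the screen-wide average of all tested compounds plus 3 SD, cut at about 25% in these data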
PAFAH1B2 inh – PAFAH1B2 (human) inhibition; 1.2% of 340,000 active; recombinant PAFAH1B2, FP-rhodamine activity probe, fluorescence polarization; inhibition, % at 3.39 µM; AID 492953;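 active = inhibition above the mean of all tested compounds plus 3 SD, cut at about 24% in these data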
ARFGAP1 inh – inhibits rat ARF GTPase activating protein 1 | Q62848 | Arfgap1-stimulated ARF1 GTP hydrolysis, GDP FP detection | inhibition, % at 16.5 µM | 0.26% of 360,000 active | AID 651572;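 active = inhibition above a per-plate limit, mean inhibition of low control wells plus 3 SD, cut at about 25% in these data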
Target sequence (Q62848 1-136 limits assumed): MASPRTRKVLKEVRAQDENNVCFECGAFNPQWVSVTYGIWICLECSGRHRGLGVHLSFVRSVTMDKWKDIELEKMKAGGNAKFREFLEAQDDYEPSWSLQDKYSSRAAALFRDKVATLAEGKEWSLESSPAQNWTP
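System: truncated rat Arfgap1 GAP domain / Benchmarks: high control wells lacking Arfgap1, low control full reaction with DMSO / Times: compound-enzyme preincubation 20 min, reaction 120 min, detection 60 min, 25 °C / Repeats: one replicate per compound / Also added: human ARF1(Δ1-17)-GTP substrate / Measured by: Tracer-displacement fluorescence polarization with EDTA stop, 620/688 nm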
PAFAH2 inh – PAFAH2 (human) inhibition; 0.99% of 340,000 active; inhibition, % at 3.39 µM; recombinant PAFAH2, FP-rhodamine activity probe, fluorescence polarization; Q99487; AID 492956;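 active = inhibition above the mean over all tested compounds plus 3 SD, cut at about 30% in these data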;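 also: inhibitors block probe labeling of enzyme so polarization drops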
PAFAH2 confirm – confirmation of human PAFAH2 inhibitors | shares compounds with PAFAH2 inh | recombinant PAFAH2, FP-rhodamine activity probe, fluorescence polarization | inhibition, % at 3.39 µM | 65% of 2,300 active;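 active = mean inhibition over three repeats above a set limit taken from the earlier primary screen, cut at about 30% in these data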;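 also: inhibitor blocks binding of rhodamine activity probe so polarization falls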
Large screens that a line does not name were inactive (follow-up assays come after a bar, where shown). Hits are enriched below; roughly 2.7% of the tested compounds scored in any of these assays.

CC1CCCCC1NC(=O)COC(=O)c1ccc2c(c1)NC(=O)CS2 (stereo not drawn)	PAFAH2 inh 86 | PAFAH2 confirm 77
CCOC(=O)Nc1nc(-c2ccccc2)c(C(=O)c2ccccc2)s1	PAFAH2 inh 41 | PAFAH2 confirm 42
CC(C)c1ccc(O)c(NC(=S)NC(=O)c2ccc3c(c2)OCO3)c1	PAFAH2 inh 30 | PAFAH2 confirm inactive
CCN=c1scc(-c2ccco2)n1/N=C/c1ccc(O)cc1	none
Cc1ccc(C(=O)OCC(=O)NCC(F)(F)F)cc1C	PAFAH2 inh 53.4 | PAFAH2 confirm 49.5
Cc1ccccc1-c1nc2sc3c(c2c(=O)o1)CCC3	PAFAH2 inh 75.9 | PAFAH2 confirm 80.0
O=S(=O)(NC1CCCCC1)c1cccs1	none
CCc1cc(=O)oc2c3c(cc(OCC(=O)NCCC(=O)O)c12)OC(C)(C)CC3	PAFAH2 inh 38 | PAFAH2 confirm inactive
CCCNC(=O)COC(=O)c1ccccc1OCc1ccc(Cl)cc1	none
CCOc1ccccc1OCCCC(=O)Nc1ccc(Cl)c(S(=O)(=O)N2CCOCC2)c1	none
CCCC(=O)OC[C@H]1CN(C2CCCC2)S(=O)(=O)c2c(Oc3ccc(F)cc3OC)cccc2O1	none (no result: pPAFAH FP inh, PAFAH1B3 FP inh, PAFAH1B2 inh, PAFAH2 inh)
COc1ccc(C(=O)NC(=O)COC(=O)c2ccc3ncsc3c2)cc1	none (no result: ASAP1 inh, PAFAH1B3 FP inh, PAFAH1B2 inh, ARFGAP1 inh, PAFAH2 inh)
CC(NS(=O)(=O)c1ccc(Cl)c(Cl)c1)C(=O)OCC(=O)Nc1ccc2c(c1)OCO2 (stereo not drawn)	PAFAH2 inh 30.9 | PAFAH2 confirm inactive
COC(=O)[C@@]1(Sc2ccc(C)cc2)CC(=O)N(C(=O)c2ccccc2)[C@@H]1c1ccccc1	none (no result: pPAFAH FP inh, PAFAH1B3 FP inh, PAFAH1B2 inh, PAFAH2 inh)
COc1cccc(CNc2ccc(Br)cn2)c1O	PAFAH2 inh 75 | PAFAH2 confirm inactive
Cc1cc(C(=O)O)ccc1-c1ccc(/C=C2\NC(=O)N(Cc3ccccc3Cl)C2=O)o1	PAFAH2 inh 33.2 (no result: ASAP1 inh, ARFGAP1 inh) | PAFAH2 confirm inactive
N#Cc1ccc(/C=N/NC(=S)Nc2ccc(S(=O)(=O)N3CCOCC3)cc2)cc1	none
Cc1cccc(C)c1NC(=O)CN(C)C(=O)c1ccc(NS(=O)(=O)c2ccc3[nH]c(=O)[nH]c3c2)cc1	none
COc1ccc(/C=C/c2nc3sc4c(c3c(=O)o2)CCC4)cc1	none
CC1CCCCC1NC(=O)COC(=O)c1ccc2ncsc2c1 (stereo not drawn)	PAFAH2 inh 84 | PAFAH2 confirm 78
CN(C)c1ccc(C=c2c3cc(O)ccc3n3c2cc(-c2ccccc2)[n+]3C)cc1	none (no result: pPAFAH FP inh)
CCC1CCc2sc(C(=O)OCC(=O)N(CCOC)c3c(N)n(Cc4ccccc4)c(=O)[nH]c3=O)cc2C1 (stereo not drawn)	none
CCCC(=O)N1CCC1(C)C(=O)NS(=O)(=O)c1ccc(OC)cc1 (stereo not drawn)	none (no result: pPAFAH FP inh, PAFAH1B3 FP inh, PAFAH1B2 inh, PAFAH2 inh)
C=CCCC1CN(Cc2ccc(OC)cc2)S(=O)(=O)c2c(cccc2N2CCCCC2)O1 (stereo not drawn)	none (no result: pPAFAH FP inh, PAFAH1B3 FP inh, PAFAH1B2 inh, PAFAH2 inh)
Cc1ccc(-n2c(Cc3ccccc3)n[nH]c2=S)c(C)c1	none
O=C(N/N=C/c1coc2ccccc2c1=O)c1cc(Br)c(O)c(Br)c1	PAFAH2 inh 71 (no result: pPAFAH FP inh) | PAFAH2 confirm 55
CC(C(=O)Nc1nccs1)c1ccc([N+](=O)[O-])cc1 (stereo not drawn)	none
COc1cc(/C=C/C(=O)OCC(=O)NC(C)c2ccccc2)cc(OC)c1OC (stereo not drawn)	PAFAH2 inh 30.8 | PAFAH2 confirm inactive
COc1ccc(OC)c(/C=C/C(=O)OCC(=O)Nc2ccc(Cl)c(S(=O)(=O)N(C)C)c2)c1	PAFAH2 inh 45.5 | PAFAH2 confirm 42.3
Cc1ccsc1C(=O)OCC(=O)NCCCc1ccccc1	PAFAH2 inh 29.8 | PAFAH2 confirm inactive
O=C(NC(=S)NNC(=O)c1ccccc1O)c1cccc([N+](=O)[O-])c1	PAFAH2 inh 42.0 | PAFAH2 confirm inactive
Cc1ccccc1NC(=O)C1Cc2ccccc2C(=O)O1 (stereo not drawn)	PAFAH2 inh 36 | PAFAH2 confirm 30
CCOc1ccc(NC(=O)COC(=O)C2C3CC4OC(=O)C2C4C3)cc1 (stereo not drawn)	PAFAH2 inh 47 | PAFAH2 confirm 40
O=C(NCC1CCN(C(=O)C(=O)c2cccs2)CC1)c1cccnc1	none (no result: pPAFAH FP inh, PAFAH1B3 FP inh, PAFAH1B2 inh, PAFAH2 inh)
CSc1nc(N)nc(SCC(=O)Nc2ccc(Cl)cc2)c1C#N	none
CC(NC(=O)COC(=O)/C=C/c1cccc(F)c1)c1ccccc1 (stereo not drawn)	PAFAH2 inh 46.2 | PAFAH2 confirm 33.8
O=C(/C=C(\Nc1cc(Cl)c(Cl)c(Cl)c1)c1ccccc1)c1ccccc1	none (no result: pPAFAH FP inh, PAFAH1B3 FP inh, PAFAH1B2 inh, PAFAH2 inh)
N=C1/C(=C/c2coc3ccccc3c2=O)C(=O)N=C2SC(c3ccco3)=NN12	none (no result: ASAP1 inh, PAFAH1B3 FP inh, PAFAH1B2 inh, ARFGAP1 inh, PAFAH2 inh)
O=C(OCCCc1cc2ccccc2c(=O)o1)c1ccc2c(c1)OCO2	PAFAH2 inh 38.5 | PAFAH2 confirm inactive
COC(=O)C1=C(C)N(Cc2cccc(C(F)(F)F)c2)C(=NCc2cc(OC)c(OC)c(OC)c2)NC1c1cccc(F)c1 (stereo not drawn)	none (no result: pPAFAH FP inh, PAFAH1B3 FP inh, PAFAH1B2 inh, PAFAH2 inh)
Cc1cc(=O)oc2c1ccc1oc(/C(=N/O)c3ccccc3)c(C)c12	PAFAH2 inh 37 | PAFAH2 confirm inactive
CC(C)=C1C(=O)NN(c2cccc(Cl)c2)C1=O	none
COC(=O)Cc1nnn2c1CC(OC)c1ccccc1-2 (stereo not drawn)	none (no result: pPAFAH FP inh, PAFAH1B3 FP inh, PAFAH1B2 inh, PAFAH2 inh)
Cc1ccc([N+](=O)[O-])c(NC(=O)COC(=O)C2CC3CCCC(C2)C3=O)c1C (stereo not drawn)	PAFAH2 inh 34 | PAFAH2 confirm 32
CCOC(=O)C1=C(C(=O)OCC)C2N(Cc3ccc(Br)cc3)c3ccccc3[C@@]23C[C@@H](C(=O)OC)N(S(=O)(=O)c2ccc(Br)cc2)C3=N1 (stereo partly drawn)	none (no result: pPAFAH FP inh, PAFAH1B3 FP inh, PAFAH1B2 inh, PAFAH2 inh)
NC(=O)CC(NC(=O)Cc1ccc(Br)cc1)c1ccc(N2CCCCCCC2)c([N+](=O)[O-])c1 (stereo not drawn)	none
Oc1ccccc1/C=N/NC(=S)NC1CC2CCC1C2 (stereo not drawn)	PAFAH2 inh 60.2 | PAFAH2 confirm inactive
Cc1c(C(=O)OC2CCCC2C)[nH]c2c1C(=O)CCC2 (stereo not drawn)	PAFAH2 inh 59 | PAFAH2 confirm 39
O=c1oc(-c2ccccc2)nc2sc3c(c12)CCCC3	PAFAH2 inh 48.5 | PAFAH2 confirm 36.6
O=S(=O)(c1cccs1)N1CCCc2nc(-c3ccc(F)cc3)ccc21	none (no result: pPAFAH FP inh, PAFAH1B3 FP inh, PAFAH1B2 inh, PAFAH2 inh)
COC(=O)C1=C(C)N(Cc2cccc(C(F)(F)F)c2)C(=NCc2cc(OC)c(OC)c(OC)c2)NC1c1ccccc1C(F)(F)F (stereo not drawn)	none (no result: pPAFAH FP inh, PAFAH1B3 FP inh, PAFAH1B2 inh, PAFAH2 inh)
Cc1ncc(S(=O)(=O)C(C)(C)C)c(N)n1	none
CC(NC(=O)COC(=O)/C=C/c1ccc(Cl)cc1)c1ccccc1 (stereo not drawn)	PAFAH2 inh 30.6 | PAFAH2 confirm inactive
Cc1ccc(C(=O)OCC(=O)NCCc2ccccc2)cc1C	PAFAH2 inh 57.4 | PAFAH2 confirm 32.9
Cc1ccc(OCCNC(=O)[C@@H](Cc2ccccc2)NC(=O)[C@H]2O[C@@H](n3ccc(=O)[nH]c3=O)[C@H](O)[C@@H]2O)cc1C	none (no result: pPAFAH FP inh, PAFAH1B3 FP inh, PAFAH1B2 inh, PAFAH2 inh)
Cc1cccc(NC(=O)COC(=O)c2ccc3c(c2)OCO3)c1C	PAFAH2 inh 39.8 | PAFAH2 confirm 42.2
COc1ccccc1CC(=O)Nc1ccccc1O	PAFAH2 inh 58 | PAFAH2 confirm 60
